This is a sample that favours compounds with a hit; in the whole collection about 3% have one here.
Ecoli rRNA inh – reduced GFP signal of wild-type E. coli, primary screen, bacterial rRNA inhibitor project, GFP/RFP fluorescence, OD600, single point; 1.6% of 350,000 active; GFP signal change (wild-type ribosome), % (concentration not given with the values); AID 720706, 2013; E. coli WT GFP vs humanized-ribosome RFP mutants, 24 h; stronger effect = lower value; DMSO median 0, no signal -100;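 active = significant combined selectivity score with lowered wild-type GFP, culture density cut under 30%, mutant RFP and density less affected; inactive = any of these conditions unmet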
PGC1a acetyl inh – inhibitors of PGC1a acetylation signal, primary screen, cell-based, U2OS, AlphaScreen, inhibitor mode. AlphaScreen anti-acetyl-lysine; with virally co-expressed GCN5 acetyltransferase. inhibition, % at 15.6 µM. 0.17% of 350,000 active;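 active = every replicate shows inhibition of at least 40%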;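 also: 0% = neutral control wells and 100% = positive control wells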
C2C12 statin – suppressors of statin myotoxicity in C2C12 myotubes, primary screen, cell-based, single point, plate reader | 0.78% of 330,000 active | AID 602340, 2012 | rescue of ATP level, % at 7.49 µM | C2C12 myotubes + simvastatin, ATP luminescence, 48 h; scaled: DMSO 0, geranylgeraniol control 100;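 active = mean ATP rescue above about 67%, or every replicate alone reaching that limit, limit read from the data, passing the limit was not always enough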;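 also: myotubes were challenged with 10 µM simvastatin during compound exposure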
SIRT5 inh – SIRT5 desuccinylase inhibitors, primary screen, biochemical, fluorescence imaging, single point, set 5; 1.1% of 330,000 active; NAD-dependent protein deacylase sirtuin-5, mitochondrial (Homo sapiens), Q9NXA8; inhibition, % at 15 µM; Purified SirT5, succinyl-peptide AMC, trypsin-coupled fluorescence; in the data active = inhibition above about 15%
Target sequence (Q9NXA8 whole entry, looked up): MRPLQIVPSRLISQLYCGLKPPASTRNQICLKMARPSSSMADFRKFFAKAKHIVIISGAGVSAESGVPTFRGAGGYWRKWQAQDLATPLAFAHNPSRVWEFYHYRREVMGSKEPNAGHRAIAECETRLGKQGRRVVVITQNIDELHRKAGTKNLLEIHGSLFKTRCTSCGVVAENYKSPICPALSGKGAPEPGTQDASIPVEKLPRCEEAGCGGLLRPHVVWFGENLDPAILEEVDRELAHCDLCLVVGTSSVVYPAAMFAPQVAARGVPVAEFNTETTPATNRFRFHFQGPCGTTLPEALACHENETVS
S100A4 inh HTS – inhibitors of S100A4-myosin IIA peptide binding, primary screen, biochemical, fluorescence polarization, TAMRA-MyoIIA peptide; Protein S100-A4 (Homo sapiens), P26447; inhibition, % at 10.7 µM; 0.14% of 360,000 active; AID 652163, 2013;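 active = mean inhibition of at least 70% across replicates, with every replicate also reaching that level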
Target sequence (P26447 whole entry, looked up): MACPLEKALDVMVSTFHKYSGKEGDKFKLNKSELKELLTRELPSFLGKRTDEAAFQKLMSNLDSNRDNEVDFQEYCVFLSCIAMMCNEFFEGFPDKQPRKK
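incubation = readout 5 min after mixing, signal stable up to 60 min | system = S100A4 monomer protein | buffer or medium = HEPES pH 7.2 with CaCl2, KCl, NaCl, DTT, Triton | benchmarks = neutral control DMSO, positive control TFP | also added = fluorescent myosin IIA peptide, 5 nM | compound dosing = one concentration per compound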
Cneo AK release – Cryptococcus neoformans cell lysis inducers, primary screen, AK release luminescence, single concentration. 0.2% of 360,000 active. lysis activity, % at 15 µM. C. neoformans lysis, adenylate kinase release luminescence, 4 h; normalised: neutral wells 0, clomiphene wells 100;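 active = mean lysis activity across replicates of at least 80%, whatever share of replicates individually reach that level; inactive = mean lysis activity below 80%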
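Test system: log-phase Cryptococcus neoformans yeast cells; Quantity: yeast cell density of 5 × 10^6 cells/mL; Buffer or medium: YPD; Doses: single compound concentration per well; Timing: 4 h at 37 °C static, read 1 h later; Measured by: AK luminescence; Read-out basis: lysis from increased AK signal; Control set: Clomiphene as positive control.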
Numbers without * were called inactive; . = no result given; ! = a repeat was not active.

SMILES	Ecoli rRNA inh	PGC1a acetyl inh	C2C12 statin	SIRT5 inh	S100A4 inh HTS	Cneo AK release
Cc1nn(-c2cc(C(F)(F)F)ccc2Cl)c2nc(C(Cl)(Cl)Cl)[nH]c(=O)c12	-15*	3	-13	-4	-7	.
O=C(Nc1ccc(F)cc1)N1CC(=O)N2[C@H](C1)[C@H](c1ccc(C#Cc3ccc(F)cc3)cc1)[C@@H]2CO	-6	-9	.	1	-4	.
Clc1cccc(Cc2c(-c3ccco3)nc3c4ccccc4ccn23)c1	.	.	.	4	-16	.
CC(C)c1c(O)ccc2c1CC[C@H]1C(C)(C)CCC[C@]21C	-14*	-15	23	-2	-23	0
CNC[C@H]1OCCCC[C@@H](C)Oc2ccc(NC(=O)Nc3ccccc3)cc2C(=O)N([C@@H](C)CO)C[C@@H]1C	9	0	0	0	-16	3
CC(C)NC(=O)Nc1ccc2c(c1)CC(=O)N([C@H](C)CO)C[C@@H](C)[C@@H](CN(C)C(=O)Nc1ccc(F)cc1)O2	5	-5	4	1	-1	-2
COc1ccccc1-c1cnc2c(c1)C(=O)N([C@@H](C)CO)C[C@H](C)[C@H](CN(C)C(C)=O)O2	4	-9	-1	1	-13	-2
Cn1ccnc1SCC(=O)Nc1ccccc1	.	-19	137*	.	.	-1
Cc1ccc(CSc2nnc([C@@H]3CCCN3C(=O)OC(C)(C)C)o2)cc1	-16*	-2	9	-2	5	.
CCSc1nc2ccccc2c(=O)n1Cc1ccc(F)cc1	-19*	-6	.	-5	18	.
CCCN(C)C[C@H]1OCCCC[C@@H](C)Oc2ccc(NS(=O)(=O)c3c(C)noc3C)cc2C(=O)N([C@@H](C)CO)C[C@H]1C	0	5	.	3	1	.
COCC(=O)N1CC2(C1)[C@@H](c1ccc(-c3cccc(F)c3)cc1)[C@H](CO)N2C(=O)COC	1	5	.	-2	5	.
CSc1nncn1/N=C/c1ccc([N+](=O)[O-])cc1	9	-7	.	1	-1	.
COc1cc(/C=C2\SC(=S)N(NC(=O)c3ccccc3OC)C2=O)ccc1O	-2	.	1	-1	-2	-1
CCN1[C@H](C(=O)NCCN2CCCCC2)[C@@H](CO)[C@@H]2Cn3c(ccc(-c4ccc(OC)cc4)c3=O)[C@@H]21	2	.	-1	-8	15	-2
O=C(Nc1ccccc1)N1CCCCN2[C@H](CO)[C@H](c3ccc(Br)cc3)[C@@H]2C1	-5	6	19	-11	-3	6
Cc1cccc(N=C2NC(=O)/C(=C/c3cccn3C)S2)c1C	-26*	5	21	1	-16	1
CCOC(=O)C1CCCN(C(=O)C(=O)Nc2ccc3nc4n(c(=O)c3c2)CCCCC4)C1 (centres undefined)	-17*	9	12	5	-2	1
C[C@H](CO)N1C[C@H](C)[C@H](CN(C)C(=O)Nc2ccc(C(F)(F)F)cc2)Oc2c(NS(=O)(=O)c3ccc(Cl)cc3)cccc2C1=O	-1	6	-99	-1	-32	-13
COc1ccc(NC(=O)Nc2ccc3c(c2)C(=O)N([C@@H](C)CO)C[C@@H](C)[C@@H](CN(C)Cc2ccc(-c4ccccc4)cc2)O3)cc1	-4	-5	-88	17*	-12	-5
O=C(C1CCOCC1)N1CC[C@@H]2[C@H](CO)Nc3ccc(Br)cc3[C@@H]21	0	10	19	8	68	-12
O=C(Nc1ccc2c(c1)OCCO2)C(c1ccnc2ccccc12)N1CCN(c2ccc(F)cc2)CC1 (centres undefined)	0	-10	1	29*	-6	2
C[C@@H]1CN([C@H](C)CO)C(=O)c2c(c3ccccc3n2C)-c2ccccc2CO[C@@H]1CN(C)C(=O)c1cc(Cl)cc(Cl)c1	0	-41	.	19*	3	.
COc1ccc(NC(=O)N(C)C[C@H]2OCc3ccccc3-c3ccccc3C(=O)N([C@@H](C)CO)C[C@@H]2C)cc1	0	.	.	.	.	.
COC(=O)c1cc2c(c3c4cc(F)ccc4n(S(=O)(=O)c4cccc(C)c4)c13)C(=O)N(Cc1ccccc1OC)C2	4	.	.	.	-6	.
SMILES	Ecoli rRNA inh	PGC1a acetyl inh	C2C12 statin	SIRT5 inh	S100A4 inh HTS	Cneo AK release
COc1ccc(S(=O)(=O)N(C)C[C@H]2OCCCC[C@@H](C)Oc3ccc(NS(=O)(=O)c4ccc(C)cc4)cc3C(=O)N([C@@H](C)CO)C[C@H]2C)cc1	7	7	22	24*	-13	4
Cc1cc(C)nc(NC(=NCCc2c[nH]c3ccccc23)NC(=O)c2ccco2)n1	.	-12	128*	.	.	.
Cc1ccc(-c2ccc([C@H]3[C@H](CO)N4C(=O)CN(C(=O)c5ccncc5)C[C@@H]34)cc2)cc1	2	-16	.	1	-32	.
O=C(c1ccco1)N1CCN(c2ncnc3c2cnn3-c2ccccc2)CC1	.	-5	7	.	.	-2
C/C(=N\NC(=O)c1cc(O)ccc1O)c1cccc(NC(=O)c2ccc(Cl)cc2)c1	-26*	.	15	3	-2	-14
O=C(Nc1ccccc1F)N[C@@H]1CC[C@H](CCNC(=O)C2CCCCC2)O[C@H]1CO	-4	-17	-28	3	90*	-19
CN(C)CC(=O)N[C@@H]1CC[C@@H](CCn2cc(C3CCCC3)nn2)O[C@@H]1CO	4	1	-4	-3	-1	-2
Cc1noc(C)c1NC(=O)N[C@H]1CC[C@H](CCNC(=O)C2CC2)O[C@H]1CO	-1	6	-3	18*	-28	-9
Cc1ccc(S(=O)(=O)N(C)C[C@@H]2OCCCC[C@H](C)Oc3ccc(NS(=O)(=O)c4ccccc4)cc3C(=O)N([C@H](C)CO)C[C@H]2C)cc1	-1	-13	-1	18*	2	0
